# From the RNAGym collection of RNA variant scans (doi:10.1126/science.aae0568)
# Variants at the floor of the assay were thinned out.
# B1: tRNA (parent)
# chain: GUUCCGUUGGCGUAAUGGUAACGCGUCUCCCUCCUAAGGAGAAGACUGCGGGUUCGAGUCCCGUACGGAACG
# Variants of: B1
# Assay: yeast fitness relative to wild type (ratio to wild type); higher = fitter; tRNA-Arg(CCU), competitive growth, 37 C, YPD
# In short: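 A pool of Saccharomyces cerevisiae strains, each with a tRNA-Arg(CCU) gene variant at the native genomic locus, was competed in YPD at 37°C for 24 hours across six parallel replicates. The variants had been chemically synthesised at a 3% per-site mutation rate over 69 sites, and gene amplicons before and after competition were read by 100-nucleotide paired-end sequencing. Darwinian fitness relative to wild type rested on changes in genotype frequencies. Genotypes required ≥ 100 starting reads, and estimates < 0.5 were set to 0.5.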
row,Variant,yeast fitness
1,GUUCCGUUGGCGUAAUGGUAACGCGUCUCGCUCCUAAGGAGAAGACUGCGGGUUCGUGUCCCGUACGGAACG [C30G A57U],0.609
2,GUUCCGUUGGCGUAAUGGUAACGCGUCUCGCUCCUAAGGAGAAGACUGCGGGUUCGAAUCCCGUACGGUACG [C30G G58A A69U],0.535
3,GUUCCGUUGGCGUAAUGGUAACGCGUCUCGCUCCUAAGCAGAAGACUGCGGGUUCGAGCCCCCUACGGAACG [C30G G39C U59C G63C],0.558
4,GUUCCGUUGGCGUAAUGGUAACGCGUCUCGCUCCUAAGGAGAAGACUGCGGGUUCGACUCCCCUACGGAACG [C30G G58C G63C],≤ 0.5
5,GUUCCGUUGGCGUAAUGGUAACGCGUCUCGGUCCUAAGGAGAAGACUGCGGGUUCGAGUCCCGCCCGGAACG [C30G C31G U64C A65C],≤ 0.5
6,GUUCCGUUGGCGUAAUGGUAACGCGUCUCGCUCCUAAGGAGAAGACUGCGGGUUCGAGUCUCGUACGGAGCG [C30G C61U A70G],0.603
7,GUUCCGUUGGCGUAAUGGUAACGCGUCUCGCUGUUAAGGAGUAGACUGCGGGUUAGAGUCCCGUACGGAACG [C30G C33G C34U A42U C55A],≤ 0.5
8,GUUCCGUUGGCGUAAUGGUAACGCGUCUCGCUGUUAAGGAGUAGACUGCGGGUUCGAGUCCCGUAUCGAACG [C30G C33G C34U A42U C66U G67C],≤ 0.5
9,GUUCCGUUGGCGUAAUGGUAACGCGUCUCGCUUCUAAGGAGAAGUCUGCGGGUUCGAGUCCCGUACGGAACG [C30G C33U A45U],0.57
10,GUUCCGUUGGCGUAAUGGUAACGCGUCUCGCUCCUAAGGAGAAGACUCCGGGUUCGAGUCCCGUACGGAACG [C30G G48C],0.624
11,GUUCCGUUGGCGUAAUGGUAACGCGUCUCGCUCCUAAGGAGAAGACUACGGGUUCGAGUCCCGUACGGAACG [C30G G48A],0.633
12,GUUCCGUUGGCGUAAUGGUAACGCGUCUCGUUCCUAAGGAGAAGACUGCGGGUUCGAGUCGCGUACGGAACG [C30G C31U C61G],0.557
13,GUUCCGUUGGCGUAAUGGUAACGCGUCUCGCUCCUAAGGAGAAAACUGCGGGUUCGAGUCCCAUACGGAACG [C30G G44A G63A],≤ 0.5
14,GUUCCGUUGGCGUAAUGGUAACGCGUCUCGCUCCUAAGGAGAAGACUGCGGGUUCGUGUCCCGUAUGGAUCG [C30G A57U C66U A70U],≤ 0.5
15,GUUCCGUUGGCGUAAUGGUAACGCGUCUCGCUCCUAAGGAGAAGACUGCGCGUUCUAGUCCCGUACGGAACG [C30G G51C G56U],0.628
16,GUUCCGUUGGCGUAAUGGUAACGCGUCUCGCUCCUAAGGAGAAGACUGCGCGUUCGAGUCCCGUGCGGAACG [C30G G51C A65G],≤ 0.5
17,GUUCCGUUGGCGUAAUGGUAACGCGUCUCGCUCCUAAGGAGAAGAAUGCGGGUUCGAGUACCGUACGGAACG [C30G C46A C60A],≤ 0.5
18,GUUCCGUUGGCGUAAUGGUAACGCGUCUCGCUCCUAAGGAGAAGACUGCGGGUUCGAGUCCCGUACGGGACG [C30G A69G],≤ 0.5
19,GUUCCGUUGGCGUAAUGGUAACGCGUCUCGCUCCUAAGGAGAAGACUGCGGGUUCGAGUCCCGUACGGCACG [C30G A69C],0.687

row,Variant,yeast fitness
1,GUUCCGUUGGCGUAAUGGUAACGCGUCUCGCUCGUAAGGAGAAGACUGCGGGUUCGAGUCCCCUACGGAACG [C30G C34G G63C],≤ 0.5
2,GUUCCGUUGGCGUAAUGGUAACGCGUCUCGCUCCUAAGGAGAAGACUGCGGGUUUGAGUCCCGUACGGAACG [C30G C55U],0.622
3,GUUCCGUUGGCGUAAUGGUAACGCGUCUCGCUCCUAAGGAGAAGAGUGCGGGUUCGAGUUCCGUACGGGACG [C30G C46G C60U A69G],≤ 0.5
4,GUUCCGUUGGCGUAAUGGUAACGCGUCUCGGACCUAAGGAGAAGACUGCGGGUUCGAGUCCCGUAUGGAACG [C30G C31G U32A C66U],0.527
5,GUUCCGUUGGCGUAAUGGUAACGCGUCUCGCUGUUAAGGAGUAGACUGCGGGUUCGAGUCCCGUCCGGAACG [C30G C33G C34U A42U A65C],≤ 0.5
6,GUUCCGUUGGCGUAAUGGUAACGCGUCUCGCUGCUAAGGAGAAGACUGCGGGUUCGAGUCCCGUACGGCACG [C30G C33G A69C],0.544
7,GUUCCGUUGGCGUAAUGGUAACGCGUCUCGGUCCUAAGGAGAGGACUGCGGGUUCCAGUCCCGUACGGAACG [C30G C31G A43G G56C],≤ 0.5
8,GUUCCGUUGGCGUAAUGGUAACGCGUCUCGCUUCUAAGGAGAAGACUGUGGGUUCGAGUCCCGUACGGAACG [C30G C33U C49U],0.556
9,GUUCCGUUGGCGUAAUGGUAACGCGUCUCGCUUCUAAGGAGAAGACUGCGGGUUCGAGUCCCGUACGGAACG [C30G C33U],0.555
10,GUUCCGUUGGCGUAAUGGUAACGCGUCUCGCUCUUUAGGAGAAGACUGCGGGUUCGAGUCCCGUUCGGAACG [C30G C34U A36U A65U],0.612
11,GUUCCGUUGGCGUAAUGGUAACGCGUCUCGCUCCUAAGGAGAAGACUGCGGGUUCGAGUCUCGUACGGUACG [C30G C61U A69U],≤ 0.5
12,GUUCCGUUGGCGUAAUGGUAACGCGUCUCGCUCCUAAGGACAAGACUGCGGGUUCGUGUCCCGUACGGAACG [C30G G41C A57U],≤ 0.5
13,GUUCCGUUGGCGUAAUGGUAACGCGUCUCGCUCCUAAGGAGAAGACUACGGGCUCGAGUCCCGUACGGAUCG [C30G G48A U53C A70U],≤ 0.5
14,GUUCCGUUGGCGUAAUGGUAACGCGUCUCGCUCCUAAGGAGAAGACUGCGGGUUCGGGUCCCAUACGGAACG [C30G A57G G63A],≤ 0.5
15,GUUCCGUUGGCGUAAUGGUAACGCGUCUCGCUCGUAAGCAGAAGACUGCGGGUUCGAGUCCCGUACGGCACG [C30G C34G G39C A69C],≤ 0.5
16,GUUCCGUUGGCGUAAUGGUAACGCGUCUCGCUGCUAAGGAGAAGACUCCGGGUUCGAGUACCGUACGGAACG [C30G C33G G48C C60A],0.586
17,GUUCCGUUGGCGUAAUGGUAACGCGUCUCGGUCCUAACGAGAAGAGUGCGGGUUCGAGUCCCGUACGGCACG [C30G C31G G38C C46G A69C],0.572
18,GUUCCGUUGGCGUAAUGGUAACGCGUCUCGGUCCUAACGAGAAGAGUGUGGGUUCGAGUCCCGUACGGAACG [C30G C31G G38C C46G C49U],0.532
19,GUUCCGUUGGCGUAAUGGUAACGCGUCUCGAUCCUGAGGAGAAGACUGCGGGUUCGAGUCCCCUACGGAACG [C30G C31A A36G G63C],≤ 0.5
